The values below come from ChEMBL document CHEMBL3392986, “Hydroxamic acids block replication of hepatitis C virus” (J Med Chem, 2015).

Some results are limits rather than exact numbers.

The subject of the first series is Hepatitis C virus. Kind of series: Antiviral activity against HCV genotype 1b infected in human Huh7 cells after 3 days by luciferase reporter gene assay. Format: functional, cell-based, Hepacivirus hominis. Particulars: Huh-7, 72 h.
One may read the EC50 as the midpoint of the concentration-response curve. On to `O=C(/C=C/c1ccc(C(F)(F)F)cc1)NO`, for which the EC50 came out at 0.14 µM.

The molecule `O=C(/C=C/c1ccc(Cl)cc1Cl)NO` [CINNAMIC ACID HYDROXAMATE] yielded an EC50 of 0.078 µM.

Consider `O=C(/C=C/c1ccc(C(F)(F)F)cn1)NO`, for which the EC50 amounted to 0.38 µM.

On to `O=C(NO)c1sc2ccccc2c1[S+]([O-])c1ccccc1` (stereo not given), for which the response was half-maximal at 1.4 µM (EC50).

Take `O=C(/C=C/c1ccc(C(F)(F)F)cc1F)NO`: the EC50 stood at 0.12 µM.

Turning to `O=C(/C=C/c1ccccc1)NO`, the EC50 was determined as 0.86 µM.

`O=C(NO)c1cc2cc([N+](=O)[O-])ccc2s1` displayed an EC50 of 2.4 µM.

With `O=C(/C=C/c1c(F)cc(C(F)(F)F)cc1F)NO`, the EC50 came to 0.54 µM.

`O=C(/C=C/c1ccc(Cl)cc1)NO`: the EC50 is 6 µM.

Turning to `O=C(/C=C/c1ccc(C(F)(F)F)cc1Cl)NO`, the EC50 was found to be 1.1 µM.

On to `O=C(NO)c1cc2ccccc2s1`, for which the EC50 turned out to be 1 µM.

The molecule `COc1cc(NC(=O)CCCCCCC(=O)NO)ccc1-c1cnco1` had an EC50 of 0.21 µM.

`O=C(NO)c1cc2ccccc2o1` gave an EC50 of 1.8 µM.

`O=C(/C=C/c1ccc([N+](=O)[O-])cc1)NO` came in with an EC50 of 0.45 µM.

In turn, `O=C(NO)c1cc2cc(Cl)ccc2s1` registered an EC50 of 0.69 µM.

Molecule `O=C(NO)c1ccc(C(F)(F)F)cc1` displayed an EC50 of 5.4 µM.

The molecule `COc1ccc(Cn2ccc3ccc(C(=O)NO)cc32)cc1` came in with an EC50 of 1.8 µM.

For `O=C(NO)c1cc2ccc([N+](=O)[O-])cc2s1`, the EC50 is 3.7 µM.

In turn, `O=C(/C=C/c1cccc(S(=O)(=O)Nc2ccccc2)c1)NO` [BELINOSTAT] returned an EC50 of 0.12 µM.

For the molecule `Nc1ccccc1NC(=O)c1ccc(CNC(=O)OCc2cccnc2)cc1` [ENTINOSTAT], the EC50 was 1.4 µM.

In turn, `C/C(=C\C(=O)NO)c1ccccc1` registered an EC50 of 3.2 µM.

In the case of `O=C(/C=C/c1ccc(C(F)(F)F)nc1)NO`, the EC50 was found to be 0.4 µM.

In the next series the test system is Hepatitis C virus. Kind of series: Antiviral activity against HCV genotype 1b infected in human Huh7 cells assessed as reduction in viral RNA level at 0.5 uM after 3 days by RT-qPCR. Format: functional, Hepacivirus hominis, Huh-7. Set-up: scale not given: the % may be the effect or the level left. Particulars: in the assay text read “2 uM” for “0.5 uM”. A digest of the protocol: (§1)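 Replicon-bearing Huh7 cells, 6 X 10^3 per well, exposed to compound in DMSO or DMSO alone for three days at 37 °C/5% CO2. Replicon RNA quantified by TaqMan Cells-to-CT RT-qPCR with NS5B primers/probe, using GAPDH in parallel wells as reference. Level relative to DMSO-treated cells calculated as 2-∆∆CT. Triplicate wells.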
Background: Quantitative PCR measures a nucleic acid by following its amplification.
Consider `O=C(NO)c1cc2cc(Cl)ccc2s1`, for which the Activity is reported as 75%.

Another series has as its system Hepatitis C virus. Briefly: Antiviral activity against HCV genotype 1b infected in human Huh7 cells assessed as reduction in viral RNA level at 2 uM after 3 days by RT-qPCR. Format: functional, Hepacivirus hominis, Huh-7. Set-up: scale not given: the % may be the effect or the level left.
Conditions: not given
A digest of the protocol: as §1
With `O=C(NO)c1cc2cc(Cl)ccc2s1`, the Activity stood at 75%.

The test system of another series is Hepatitis C virus. Kind of series: Antiviral activity against HCV genotype 1b infected in human Huh7 cells at 1 uM after 3 days by luciferase reporter gene assay. Format: functional, Hepacivirus hominis. Conditions: Huh-7, 72 h. The procedure, abridged: (§2)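 Subgenomic luciferase replicon cells seeded at 6 X 10^3 per well. Next day, medium containing compound in DMSO, or DMSO alone, was added. After three days, luciferase read with ViViRen live-cell substrate. Percent inhibition is the triplicate average; 2mA served as control in single-dose runs.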
Background: A reporter such as luciferase makes a cellular process visible.
For orientation: inhibition means the change of the read-out against control, counted positive when it falls. `CS(=O)(=O)c1ccc(/C=C/C(=O)NO)cc1` returned an inhibition at 1 µM of 30%.

`O=C(NO)c1cc2ccc(C(F)(F)F)cc2s1` registered an inhibition at 1 µM of 0%.

`O=C(NO)c1cc2cc(C(F)(F)F)ccc2s1`: testing at 1 µM gave an inhibition of 16%.

The subject of the next series is Hepatitis C virus. Kind of series: Antiviral activity against HCV genotype 1b infected in human Huh7 cells at 10 uM after 3 days by luciferase reporter gene assay. Format: functional, Hepacivirus hominis. Particulars: Huh-7, 72 h. The procedure, abridged: as §2
For `CS(=O)(=O)c1ccc(/C=C/C(=O)NO)cc1`, at 10 µM the inhibition was 93%.

In turn, `O=C(NO)c1cc2ccc(C(F)(F)F)cc2s1` yielded an inhibition at 10 µM of 83%.

Turning to `O=C(NO)c1cc2cc(C(F)(F)F)ccc2s1`, at 10 µM the inhibition was 94%.

Test system in another series: not listed separately
Kind of series: Cytotoxicity against human HuH7 cells assessed as inhibition of cell viability at 10 uM after 3 days by CellTiter 96 assay. Format: cell-based, Huh-7. Conditions: read-out: INH. A digest of the protocol:
(§3)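 Replicon cells plated at 6 X 10^3 per well and treated the next day with compound in DMSO, DMSO alone or nothing for three days at 37 °C/5% CO2. Viability measured by CellTiter 96 AQueous One, absorbance 450 nm. Percent inhibition is the average of triplicate wells.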
Take `CS(=O)(=O)c1ccc(/C=C/C(=O)NO)cc1`: the cytotoxicity at 72 h, 10 µM came to 0%.

On to `O=C(NO)c1cc2ccc(C(F)(F)F)cc2s1`, for which the cytotoxicity at 72 h, 10 µM worked out at 13%.

With `O=C(NO)c1cc2cc(C(F)(F)F)ccc2s1`, the cytotoxicity at 72 h, 10 µM came to 0%.

Test system in the next series: not listed separately
Kind of series: Cytotoxicity against human HuH7 cells assessed as inhibition of cell viability at 1 uM after 3 days by CellTiter 96 assay. Format: cell-based, Huh-7. Conditions: read-out: INH. A digest of the protocol:
as §3
Take `CS(=O)(=O)c1ccc(/C=C/C(=O)NO)cc1`: the cytotoxicity at 72 h, 1 µM was 0%.

On to `O=C(NO)c1cc2ccc(C(F)(F)F)cc2s1`, for which the cytotoxicity at 72 h, 1 µM amounted to 4%.

In the case of `O=C(NO)c1cc2cc(C(F)(F)F)ccc2s1`, the cytotoxicity at 72 h, 1 µM is 10%.

Test system in a further series: not listed separately
Kind of series: Therapeutic index, ratio of CC50 for human HuH7 cells to EC50 for HCV genotype 1b infected in human Huh7 cells. Particulars: HuH7 cells.
For `O=C(/C=C/c1ccc(C(F)(F)F)cc1)NO`, the selectivity ratio is 178.

Consider `O=C(/C=C/c1ccc(Cl)cc1Cl)NO` [CINNAMIC ACID HYDROXAMATE], for which the selectivity ratio stood at 104.

`O=C(/C=C/c1ccc(C(F)(F)F)cn1)NO`: the selectivity ratio came to 34.

In the case of `O=C(NO)c1sc2ccccc2c1[S+]([O-])c1ccccc1` (stereo not given), the selectivity ratio is > 36.

Turning to `O=C(/C=C/c1ccc(C(F)(F)F)cc1F)NO`, the selectivity ratio came out at 117.

For `O=C(NO)c1cc2cc([N+](=O)[O-])ccc2s1`, the selectivity ratio is 14.

For the molecule `O=C(/C=C/c1c(F)cc(C(F)(F)F)cc1F)NO`, the selectivity ratio is 22.

With `O=C(/C=C/c1ccc(Cl)cc1)NO`, the selectivity ratio was > 8.

Take `O=C(/C=C/c1ccc(C(F)(F)F)cc1Cl)NO`: the selectivity ratio stood at 14.

Take `O=C(NO)c1cc2ccccc2s1`: the selectivity ratio was 28.

As for `COc1cc(NC(=O)CCCCCCC(=O)NO)ccc1-c1cnco1`, the selectivity ratio worked out at 12.

Take `O=C(NO)c1cc2ccccc2o1`: the selectivity ratio is 30.

Take `O=C(/C=C/c1ccc([N+](=O)[O-])cc1)NO`: the selectivity ratio was 64.

For the molecule `O=C(NO)c1cc2cc(Cl)ccc2s1`, the selectivity ratio amounted to 39.

In the case of `O=C(NO)c1ccc(C(F)(F)F)cc1`, the selectivity ratio is > 18.

With `COc1ccc(Cn2ccc3ccc(C(=O)NO)cc32)cc1`, the selectivity ratio was 6.

For the molecule `O=C(NO)c1cc2ccc([N+](=O)[O-])cc2s1`, the selectivity ratio turned out to be 15.

Turning to `C/C(=C\C(=O)NO)c1ccccc1`, the selectivity ratio came out at 18.

With `O=C(/C=C/c1ccc(C(F)(F)F)nc1)NO`, the selectivity ratio came out at 48.

The same series, now with this note: huh-7.
In the case of `O=C(/C=C/c1ccccc1)NO`, the selectivity ratio was 45.

As for `O=C(/C=C/c1cccc(S(=O)(=O)Nc2ccccc2)c1)NO` [BELINOSTAT], the selectivity ratio stood at 6.

Consider `Nc1ccccc1NC(=O)c1ccc(CNC(=O)OCc2cccnc2)cc1` [ENTINOSTAT], for which the selectivity ratio came to 4.

Test system in another series: not listed separately
Briefly: Cytotoxicity against human HuH7 cells assessed as inhibition of cell viability after 3 days by CellTiter 96 assay.
Conditions: not given
As a reminder, the CC50 is the concentration at which the toxic effect on the cells reaches its halfway point. Take `O=C(/C=C/c1ccc(C(F)(F)F)cc1)NO`: the half-maximal cytotoxic concentration (CC50) at 72 h worked out at 25 µM.

For `O=C(/C=C/c1ccc(Cl)cc1Cl)NO` [CINNAMIC ACID HYDROXAMATE], the CC50 at 72 h came out at 8.1 µM.

As for `O=C(/C=C/c1ccc(C(F)(F)F)cn1)NO`, the CC50 at 72 h was found to be 13 µM.

As for `O=C(NO)c1sc2ccccc2c1[S+]([O-])c1ccccc1` (stereo not given), the CC50 at 72 h is > 50 µM.

`O=C(/C=C/c1ccc(C(F)(F)F)cc1F)NO`: the CC50 at 72 h is 14 µM.

`O=C(/C=C/c1ccccc1)NO`: the CC50 at 72 h was found to be 39 µM.

Consider `O=C(NO)c1cc2cc([N+](=O)[O-])ccc2s1`, for which the CC50 at 72 h was 34 µM.

Turning to `O=C(/C=C/c1c(F)cc(C(F)(F)F)cc1F)NO`, the CC50 at 72 h turned out to be 12 µM.

Regarding `O=C(/C=C/c1ccc(Cl)cc1)NO`, the CC50 at 72 h was > 50 µM.

`O=C(/C=C/c1ccc(C(F)(F)F)cc1Cl)NO`: the CC50 at 72 h came to 15 µM.

As for `O=C(NO)c1cc2ccccc2s1`, the CC50 at 72 h came out at 28 µM.

On to `COc1cc(NC(=O)CCCCCCC(=O)NO)ccc1-c1cnco1`, for which the CC50 at 72 h was 2.6 µM.

For `O=C(NO)c1cc2ccccc2o1`, the CC50 at 72 h was 54 µM.

Regarding `O=C(/C=C/c1ccc([N+](=O)[O-])cc1)NO`, the CC50 at 72 h was determined as 29 µM.

As to `O=C(NO)c1cc2cc(Cl)ccc2s1`, the CC50 at 72 h came to 27 µM.

Take `O=C(NO)c1ccc(C(F)(F)F)cc1`: the CC50 at 72 h is > 100 µM.

On to `COc1ccc(Cn2ccc3ccc(C(=O)NO)cc32)cc1`, for which the CC50 at 72 h came to 11 µM.

As for `O=C(NO)c1cc2ccc([N+](=O)[O-])cc2s1`, the CC50 at 72 h came to 54 µM.

`O=C(/C=C/c1cccc(S(=O)(=O)Nc2ccccc2)c1)NO` [BELINOSTAT]: the CC50 at 72 h was 0.68 µM.

Turning to `Nc1ccccc1NC(=O)c1ccc(CNC(=O)OCc2cccnc2)cc1` [ENTINOSTAT], the CC50 at 72 h is 5.1 µM.

For the molecule `C/C(=C\C(=O)NO)c1ccccc1`, the CC50 at 72 h worked out at 59 µM.

With `O=C(/C=C/c1ccc(C(F)(F)F)nc1)NO`, the CC50 at 72 h came to 19 µM.
